Source: ChEMBL document CHEMBL1124052, “New inhibitors of human renin that contain novel Leu-Val replacements. Examination of the P1 site” (J Med Chem, 1988)
pIC50: −log10 of the molar value. Non-standard residues stand in square brackets, D forms with d. Residues, ends and D or L forms follow the SMILES beside them. *: point of attachment. hCha = N[C@@H](CCC1CCCCC1)C(=O)O; Cha = N[C@@H](CC1CCCCC1)C(=O)O; Chg = N[C@H](C(=O)O)C1CCCCC1; Boc = CC(C)(C)OC(=O)*

Assays:
Renin = molecular target: T1, Renin (Homo sapiens, UniProt P00797); test: (§1) Inhibition of human renal renin at pH 6
T1 sequence (P00797 whole entry): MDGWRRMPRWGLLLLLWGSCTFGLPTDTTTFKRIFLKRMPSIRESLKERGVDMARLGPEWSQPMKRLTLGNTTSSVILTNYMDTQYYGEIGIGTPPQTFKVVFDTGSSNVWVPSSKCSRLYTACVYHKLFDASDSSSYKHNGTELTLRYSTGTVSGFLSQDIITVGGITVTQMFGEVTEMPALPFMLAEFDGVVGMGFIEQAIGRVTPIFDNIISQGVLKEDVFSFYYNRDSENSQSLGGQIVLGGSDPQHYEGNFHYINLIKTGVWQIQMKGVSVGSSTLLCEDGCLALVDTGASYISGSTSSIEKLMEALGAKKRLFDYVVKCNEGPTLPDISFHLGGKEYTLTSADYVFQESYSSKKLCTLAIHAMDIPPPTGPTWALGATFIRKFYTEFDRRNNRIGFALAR
In short: (§2)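 Purified human renal renin (0.24 mGU) was incubated with pure human angiotensinogen (0.21 µM final) in 0.135 M maleate pH 6.0 with 3 mM EDTA, 1.4 mM PMSF, 0.44% BSA and 1% DMSO. At least three inhibitor levels bracketing the IC50 were preincubated with renin for 5.0 min at 37 °C, then reacted 10.0 min. The reaction was stopped by freezing, angiotensin I was measured by RIA, and the IC50 was taken by regression of percent inhibition.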

Renin (Homo sapiens) [1] = molecular target: T2, Renin (Homo sapiens) (UniProt P00797); test: as §1; conditions: concentration not given here; in short: as §2
T2 sequence (whole entry): T1 sequence (P00797 whole entry)

Renin (Homo sapiens) [2] = molecular target: T2, Renin (Homo sapiens); test: Inhibitory activity against human renal renin at pH 6 at concentration 10E-5 M

Row | Compound | pIC50 (Renin) | further results
1 | CC(C)SC[C@H](O)[C@H](CCC1CCCCC1)NC(=O)[C@H](Cc1c[nH]cn1)NC(=O)[C@H](Cc1ccccc1)NC(=O)OC(C)(C)C | 5.82 | –
2 | C[C@H](NC(=O)[C@H](Cc1ccccc1)NC(=O)OC(C)(C)C)C(=O)N[C@H](C=O)CC12CC3CC(CC(C3)C1)C2 | 4.46 | –
3 | CC(C)SC[C@H](O)[C@H](Cc1ccccc1)NC(=O)[C@H](Cc1cnc[nH]1)NC(=O)[C@H](Cc1ccccc1)NC(=O)OC(C)(C)C | 7.72 | –
4 | Cc1cc(C)c(C[C@H](NC(=O)[C@H](C)NC(=O)[C@H](Cc2ccccc2)NC(=O)OC(C)(C)C)[C@@H](O)CSC(C)C)c(C)c1 | – | inhibition (Renin (Homo sapiens) [1]): 5%
5 | C[C@H](NC(=O)[C@H](Cc1ccccc1)NC(=O)OC(C)(C)C)C(=O)N[C@H](C=O)CCC1CCCCC1 (Boc-Phe-Ala-[hCha]-aldehyde) | 4.26 | –
6 | CC(C)SC[C@H](O)[C@H](CC1CCCCC1)NC(=O)[C@H](C)NC(=O)[C@H](Cc1ccccc1)NC(=O)OC(C)(C)C | 8.05 | –
7 | CC(C)SC[C@H](O)[C@@H](NC(=O)[C@H](C)NC(=O)[C@H](Cc1ccccc1)NC(=O)OC(C)(C)C)C(c1ccccc1)c1ccccc1 | – | inhibition (Renin (Homo sapiens) [1]): 11%
8 | CC(C)SC[C@H](O)[C@H](Cc1ccccc1)NC(=O)[C@H](C)NC(=O)[C@H](Cc1ccccc1)NC(=O)OC(C)(C)C | 6.77 | –
9 | CC(C)SC[C@H](O)[C@@H](NC(=O)[C@H](C)NC(=O)[C@H](Cc1ccccc1)NC(=O)OC(C)(C)C)C1CCCCC1 | 5.82 | –
10 | CC(C)SC[C@H](O)[C@@H](NC(=O)[C@H](Cc1cnc[nH]1)NC(=O)[C@H](Cc1ccccc1)NC(=O)OC(C)(C)C)C1CCCCC1 | 6.82 | –
11 | CC(C)SC[C@H](O)[C@@H](NC(=O)[C@H](Cc1c[nH]cn1)NC(=O)[C@H](Cc1ccccc1)NC(=O)OC(C)(C)C)C(c1ccccc1)c1ccccc1 | – | inhibition (Renin (Homo sapiens) [1]): 3%
12 | CC(C)SC[C@H](O)[C@H](CC12CC3CC(CC(C3)C1)C2)NC(=O)[C@H](Cc1c[nH]cn1)NC(=O)[C@H](Cc1ccccc1)NC(=O)OC(C)(C)C | 5.60 | –
13 | C[C@H](NC(=O)[C@H](Cc1ccccc1)NC(=O)OC(C)(C)C)C(=O)N[C@H](C=O)CC1CCCCC1 (Boc-Phe-Ala-[Cha]-aldehyde) | 6.34 | –
14 | CC(C)C[C@H](NC(=O)[C@H](Cc1cnc[nH]1)NC(=O)[C@H](Cc1ccccc1)NC(=O)OC(C)(C)C)[C@@H](O)CSC(C)C | 7.09 | –
15 | CC(C)SC[C@H](O)[C@H](CCC1CCCCC1)NC(=O)[C@H](C)NC(=O)[C@H](Cc1ccccc1)NC(=O)OC(C)(C)C | – | inhibition (Renin (Homo sapiens) [2]): 45%
16 | CC(C)C[C@@H](C=O)NC(=O)[C@H](C)NC(=O)[C@H](Cc1ccccc1)NC(=O)OC(C)(C)C (Boc-Phe-Ala-Leu-aldehyde) | 4.70 | –
17 | C[C@H](NC(=O)[C@H](Cc1ccccc1)NC(=O)OC(C)(C)C)C(=O)N[C@H](C=O)C(C1CCCCC1)C1CCCCC1 | 4.40 | –
18 | C[C@H](NC(=O)[C@H](Cc1ccccc1)NC(=O)OC(C)(C)C)C(=O)N[C@H](C=O)C1CCCCC1 (Boc-Phe-Ala-[Chg]-aldehyde) | 6.00 | –
